Active and inactive are the calls of the source. The calls are words filed in the database; no cut-off is given here. Numbered stars: 1 amine (or outer) side, 2 acyl side, 3 side chain; on linkers, the order of the positions; unused ones are H or OH. Square brackets hold non-standard residues; d marks the D form. Peptide text beside a SMILES is read from it. X4 = Cc1ccc(C[C@H](N)CN(CC(=O)[*:2])[*:1])cc1; X2 = N[C@@H](Cc1ccccc1)CN(CC(=O)[*:2])[*:1]; X3 = N[C@@H](CC1CCCCC1)CN(CC(=O)[*:2])[*:1]; Nphe = O=C(O)CNCc1ccccc1

The source of these data is ChEMBL document CHEMBL1133453, “Further studies on nociceptin-related peptides: discovery of a new chemical template with antagonist activity on the nociceptin receptor” (J Med Chem, 2000).

The species entered for assay [1] is Mus musculus. Briefly: Potency (Emax) against electrically evoked contraction (twitch response) in mouse vas deferens; NA means Inactive up to 10 uM. Format: functional, organism-based. The method in brief:
(§1)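 Mouse vas deferens held in Mg2+-free Krebs at 33 °C under 0.3 g resting tension. Field stimulation through platinum electrodes with supramaximal 1-ms pulses at 0.1 Hz, twitches recorded isotonically. After about 2 h equilibration, cumulative concentration-response curves built in 0.5 log steps up to 10 µM. pEC50 taken as the concentration giving half-maximal effect. Mean of at least 3 experiments.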

For assay [2], the species on record is Mus musculus. The assay can be described thus: Compound was tested for agonistic activity against electrically evoked contraction (twitch response) in mouse vas deferens; NA means Inactive up to 10 uM. Format: functional, organism-based. The method in brief: as §1
The species entered for assay [3] is Mus musculus. The assay can be described thus: Compound was tested for the antagonistic activity on mouse vas deferens using NC(1-13)NH2 as agonist. Format: functional. In a few lines:
(§2)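 Electrically stimulated mouse vas deferens (Mg2+-free Krebs, 33 °C, 0.1 Hz, 1-ms pulses). Antagonist at 10 µM added 15 min before a cumulative NC(1-13)NH2 concentration-response curve. pKB calculated with the Gaddum-Schild equation, assuming a slope of 1, from the concentration ratio. Mean of at least 3 experiments, with 95% confidence limits.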

The species named for assay [4] is Mus musculus. Briefly: Compound was tested for the antagonistic activity on mouse vas deferens using NC(1-13)NH2 as agonist; NA means Inactive up to 10 uM. Format: functional, organism-based. The method in brief: as §2
A further assay deals with Nociceptin receptor (Mus musculus, UniProt P35377). The assay can be described thus: Affinity to nociceptin receptors on mouse forebrain membranes by [3H]NC-NH2 displacement. The method in brief: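 Forebrain membranes from male Swiss mice (25-30 g), homogenized in 50 mM Tris HCl, 2 mM EDTA, 100 µM PMSF, pH 7.4, then preincubated 30 min at 37 °C. Bound ligand separated by GF/C filtration. Ki obtained by nonlinear least-squares fitting.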
Nociceptin receptor, sequence (P35377 whole entry): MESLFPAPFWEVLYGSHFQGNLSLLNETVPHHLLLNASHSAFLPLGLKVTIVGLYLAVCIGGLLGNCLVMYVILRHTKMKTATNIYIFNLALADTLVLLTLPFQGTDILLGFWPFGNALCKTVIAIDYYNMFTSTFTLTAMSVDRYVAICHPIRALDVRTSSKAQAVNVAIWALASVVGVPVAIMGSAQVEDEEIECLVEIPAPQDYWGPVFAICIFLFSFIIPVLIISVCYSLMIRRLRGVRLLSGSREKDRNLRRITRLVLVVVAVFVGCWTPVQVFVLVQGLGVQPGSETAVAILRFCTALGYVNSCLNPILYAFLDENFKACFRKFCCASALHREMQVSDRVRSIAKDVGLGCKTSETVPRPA

In the case of `C[C@H](NC(=O)CNC(=O)[C@@H](NC(=O)[C@H](Cc1ccccc1)NC(=O)CNC(=O)CNC(=O)CNCc1ccccc1)[C@@H](C)O)C(=O)N[C@@H](CCCN=C(N)N)C(=O)N[C@@H](CCCCN)C(=O)N[C@@H](CO)C(=O)N[C@@H](C)C(=O)N[C@@H](CCCN=C(N)N)C(=O)N[C@@H](CCCCN)C(N)=O`, the Emax entry in the assay listed under Mus musculus [1] was “inactive”. In the assay listed under Mus musculus [2], the “Log EC50” value was “inactive”. The compound further gave a pKB in the assay filed under Mus musculus [3] of 6.4.

As to `Cc1ccc(CNCC(=O)NCC(=O)NCC(=O)N[C@@H](Cc2ccccc2)C(=O)N[C@H](C(=O)NCC(=O)N[C@@H](C)C(=O)N[C@@H](CCCN=C(N)N)C(=O)N[C@@H](CCCCN)C(=O)N[C@@H](CO)C(=O)N[C@@H](C)C(=O)N[C@@H](CCCN=C(N)N)C(=O)N[C@@H](CCCCN)C(N)=O)[C@@H](C)O)cc1`, the Emax result in the assay listed under Mus musculus [1] was “inactive”. Besides, the “Log EC50” value in the assay filed under Mus musculus [2] was “inactive”. Moreover, in the assay listed under Mus musculus [4], the pKB entry was “inactive”. The affinity at Nociceptin receptor corresponds to a Ki of 2510 nM.

As to `CC(C)C[C@H](NC(=O)[C@H](CCCCN)NC(=O)[C@H](CCCN=C(N)N)NC(=O)[C@H](C)NC(=O)[C@H](CO)NC(=O)[C@H](CCCCN)NC(=O)[C@H](CCCN=C(N)N)NC(=O)[C@H](C)NC(=O)CNC(=O)[C@@H](NC(=O)[C@H](Cc1ccccc1)NC(=O)CNC(=O)CNC(=O)CNCc1ccccc1)[C@@H](C)O)C(=O)N[C@@H](C)C(=O)N[C@@H](CC(N)=O)C(=O)N[C@@H](CCC(N)=O)C(N)=O`, in the assay listed under Mus musculus [1], the Emax entry was “inactive”. For the same compound, the “Log EC50” value in the assay filed under Mus musculus [2] was “inactive”. The same compound had a pKB in the assay listed under Mus musculus [3] of 6.3. Further, affinity at Nociceptin receptor was put at a Ki of 126 nM.

As for `C[C@H](NC(=O)CNC(=O)[C@@H](NC(=O)[C@H](Cc1ccccc1)NC(=O)CNC(=O)CNC(=O)CNCc1ccc(O)cc1)[C@@H](C)O)C(=O)N[C@@H](CCCN=C(N)N)C(=O)N[C@@H](CCCCN)C(=O)N[C@@H](CO)C(=O)N[C@@H](C)C(=O)N[C@@H](CCCN=C(N)N)C(=O)N[C@@H](CCCCN)C(N)=O`, in the assay listed under Mus musculus [1], the Emax entry is “inactive”. Also, the “Log EC50” value in the assay listed under Mus musculus [2] was “inactive”. Also, the pKB result in the assay filed under Mus musculus [4] was “inactive”. Further, on Nociceptin receptor, the Ki was 3160 nM.

Consider `CC(C)CNCC(=O)NCC(=O)NCC(=O)N[C@@H](Cc1ccccc1)C(=O)N[C@H](C(=O)NCC(=O)N[C@@H](C)C(=O)N[C@@H](CCCN=C(N)N)C(=O)N[C@@H](CCCCN)C(=O)N[C@@H](CO)C(=O)N[C@@H](C)C(=O)N[C@@H](CCCN=C(N)N)C(=O)N[C@@H](CCCCN)C(N)=O)[C@@H](C)O`, for which the Emax entry in the assay listed under Mus musculus [1] is “inactive”. Also, the “Log EC50” value in the assay listed under Mus musculus [2] is “inactive”. In addition, the pKB entry in the assay filed under Mus musculus [4] is “inactive”. Also, at Nociceptin receptor, the Ki was 2510 nM.

Turning to `C[C@H](NC(=O)CNC(=O)[C@@H](NC(=O)[C@H](Cc1ccccc1)NC(=O)CNC(=O)CNC(=O)CNCC1CCCCC1)[C@@H](C)O)C(=O)N[C@@H](CCCN=C(N)N)C(=O)N[C@@H](CCCCN)C(=O)N[C@@H](CO)C(=O)N[C@@H](C)C(=O)N[C@@H](CCCN=C(N)N)C(=O)N[C@@H](CCCCN)C(N)=O`, in the assay filed under Mus musculus [1], the Emax result is “inactive”. In addition, the “Log EC50” value in the assay listed under Mus musculus [2] was “inactive”. In the assay listed under Mus musculus [4], the pKB result was “inactive”. Moreover, at Nociceptin receptor, the Ki is 2510 nM.

For the compound `C[C@H](NC(=O)CNC(=O)[C@@H](NC(=O)[C@H](Cc1ccccc1)NC(=O)CNC(=O)CNC(=O)[C@@H](N)Cc1ccccc1)[C@@H](C)O)C(=O)N[C@@H](CCCN=C(N)N)C(=O)N[C@@H](CCCCN)C(N)=O` (H-FGGFTGARK-NH2), the Emax entry in the assay listed under Mus musculus [1] was “inactive”. Further, the “Log EC50” value in the assay listed under Mus musculus [2] was “inactive”. Also, the pKB entry in the assay listed under Mus musculus [4] was “inactive”. This compound also had an inhibitory constant (Ki) at Nociceptin receptor above 10000 nM.

Turning to `C[C@H](NC(=O)CNC(=O)[C@@H](NC(=O)[C@H](Cc1ccccc1)NC(=O)CNC(=O)CNC(=O)CNCc1ccccc1)[C@@H](C)O)C(=O)N[C@@H](CCCN=C(N)N)C(=O)N[C@@H](CCCCN)C(=O)N[C@@H](CO)C(=O)N[C@@H](C)C(=O)N[C@@H](CCCN=C(N)N)C(N)=O` (H-[Nphe]GGFTGARKSAR-NH2), the Emax entry in the assay listed under Mus musculus [1] is “inactive”. For the same compound, in the assay listed under Mus musculus [2], the “Log EC50” value was “inactive”. The pKB entry in the assay listed under Mus musculus [4] was “inactive”. The same compound gave a Ki on Nociceptin receptor of 3160 nM.

For `C[C@H](NC(=O)CNC(=O)[C@@H](NC(=O)[C@H](Cc1ccccc1)NC(=O)CNC(=O)CNC[C@@H](N)Cc1ccccc1)[C@@H](C)O)C(=O)N[C@@H](CCCN=C(N)N)C(=O)N[C@@H](CCCCN)C(N)=O` (H-[X2]GFTGARK-NH2), in the assay listed under Mus musculus [1], the Emax result is “inactive”. The “Log EC50” value in the assay filed under Mus musculus [2] was “inactive”. In the assay filed under Mus musculus [3], the negative-log KB (pKB) amounted to 5.1. The compound further had a Ki at Nociceptin receptor above 10000 nM.

Turning to `C[C@H](NC(=O)CNC(=O)[C@@H](NC(=O)[C@H](Cc1ccccc1)NC(=O)CNC(=O)CNC[C@@H](N)Cc1ccccc1)[C@@H](C)O)C(=O)N[C@@H](CCCN=C(N)N)C(=O)N[C@@H](CCCCN)C(=O)N[C@@H](CO)C(=O)N[C@@H](C)C(=O)N[C@@H](CCCN=C(N)N)C(N)=O` (H-[X2]GFTGARKSAR-NH2), the Emax entry in the assay listed under Mus musculus [1] is “inactive”. The “Log EC50” value in the assay filed under Mus musculus [2] was “inactive”. For the same compound, in the assay listed under Mus musculus [3], the pKB is given as 5.2. The same compound gave a Ki at Nociceptin receptor of 398 nM.

Turning to `C[C@H](NC(=O)CNC(=O)[C@@H](NC(=O)[C@H](Cc1ccccc1)NC(=O)CNC(=O)CNC[C@@H](N)Cc1ccccc1)[C@@H](C)O)C(=O)N[C@@H](CCCN=C(N)N)C(=O)N[C@@H](CCCCN)C(=O)N[C@@H](CO)C(=O)N[C@@H](C)C(=O)N[C@@H](CCCN=C(N)N)C(=O)N[C@@H](CCCCN)C(N)=O` (H-[X2]GFTGARKSARK-NH2), the Emax entry in the assay filed under Mus musculus [1] was “inactive”. For the same compound, in the assay filed under Mus musculus [2], the “Log EC50” value is “inactive”. Besides, the pKB in the assay listed under Mus musculus [3] turned out to be 6.8. This compound showed a Ki at Nociceptin receptor of 10 nM.

On to `CC(C)C[C@H](NC(=O)[C@H](CCCCN)NC(=O)[C@H](CCCN=C(N)N)NC(=O)[C@H](C)NC(=O)[C@H](CO)NC(=O)[C@H](CCCCN)NC(=O)[C@H](CCCN=C(N)N)NC(=O)[C@H](C)NC(=O)CNC(=O)[C@@H](NC(=O)[C@H](Cc1ccccc1)NC(=O)CNC(=O)CNC[C@@H](N)Cc1ccccc1)[C@@H](C)O)C(=O)N[C@@H](C)C(=O)N[C@@H](CC(N)=O)C(=O)N[C@@H](CCC(N)=O)C(N)=O` (H-[X2]GFTGARKSARKLANQ-NH2), for which the Emax entry in the assay listed under Mus musculus [1] was “inactive”. In addition, in the assay filed under Mus musculus [2], the “Log EC50” value was “inactive”. Further, the negative logarithm of the KB (pKB) in the assay filed under Mus musculus [3] is reported as 7. Further, the affinity at Nociceptin receptor, expressed as Ki, was 20 nM.

Regarding `C[C@H](NC(=O)CNC(=O)[C@@H](NC(=O)[C@H](Cc1ccccc1)NC(=O)CNC(=O)CNC[C@@H](N)CC1CCCCC1)[C@@H](C)O)C(=O)N[C@@H](CCCN=C(N)N)C(=O)N[C@@H](CCCCN)C(=O)N[C@@H](CO)C(=O)N[C@@H](C)C(=O)N[C@@H](CCCN=C(N)N)C(=O)N[C@@H](CCCCN)C(N)=O` (H-[X3]GFTGARKSARK-NH2), the Emax result in the assay filed under Mus musculus [1] is “inactive”. In the assay listed under Mus musculus [2], the “Log EC50” value was “inactive”. In addition, in the assay filed under Mus musculus [4], the pKB entry is “inactive”. Affinity on Nociceptin receptor was put at a Ki of 316 nM.

`Cc1ccc(C[C@H](N)CNCC(=O)NCC(=O)N[C@@H](Cc2ccccc2)C(=O)N[C@H](C(=O)NCC(=O)N[C@@H](C)C(=O)N[C@@H](CCCN=C(N)N)C(=O)N[C@@H](CCCCN)C(=O)N[C@@H](CO)C(=O)N[C@@H](C)C(=O)N[C@@H](CCCN=C(N)N)C(=O)N[C@@H](CCCCN)C(N)=O)[C@@H](C)O)cc1` (H-[X4]GFTGARKSARK-NH2): the Emax entry in the assay listed under Mus musculus [1] is “inactive”. The “Log EC50” value in the assay filed under Mus musculus [2] is “inactive”. This compound also registered a pKB in the assay listed under Mus musculus [3] of 5.7. Moreover, the Ki at Nociceptin receptor was 631 nM.

For orientation: pKB means the KB on a negative log10 scale, so that one unit is a factor of ten. As a reminder, the Ki is the equilibrium dissociation constant of an inhibitor or competing ligand from its target. A higher Ki goes with lower affinity.
